From ChEMBL document CHEMBL4732214, “Highly Selective Y Receptor Antagonist Binds in an Allosteric Binding Pocket” (J Med Chem, 2021)
Activity calls are given as the source filed them. The rule behind the calls is not given here.

What was measured:
[1] = target: T1, Neuropeptide Y receptor type 4 (Homo sapiens, UniProt P50391); test: Allosteric antagonist activity at […]-tagged human NPY4R expressed in COS7 cells co-expressing Gqi5-alpha assessed as inhibition of PP-induced Ca2+ flux by Fluo-2 AM dye based fluorescent assay; type: functional, cell-based; details: filed as allosteric antagonist
[2] = target: T1, Neuropeptide Y receptor type 4; test: Allosteric antagonist activity at […]-tagged human NPY4R expressed in COS7 cells co-expressing Gqi5-alpha assessed as inhibition of PP-induced Ca2+ flux by Fluo-2 AM dye based fluorescent assay relative to control; type: functional, cell-based; details: read-out: IC50
[3] = target: T1, Neuropeptide Y receptor type 4; test: Allosteric antagonist activity at […]-tagged human NPY4R expressed in COS7 cells co-expressing Gqi5-alpha assessed as inhibition of PP-induced inositol phosphate accumulation by IP-one assay; type: functional, cell-based; details: filed as allosteric antagonist
Method in brief: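 IP-One Gq HTRF assay in COS7 cells stably expressing Y4R-eYFP and Δ6Gαqi4myr, 8000 cells/well seeded overnight. Compound or DMSO added, then PP stimulation in HBSS + 20 mM LiCl for 1 h at 37 °C. Cells lysed with kit antibody reagents. Emission read at 665 and 620 nm.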

[4] = target: T2, Neuropeptide Y receptor type 5 (Mus musculus) (UniProt O70342); test: Allosteric antagonist activity at NPY5R in mouse descending colon mucosa assessed as reduction in rPP-induced ion transport at 30 uM by electrophysiology
T2 sequence (whole entry): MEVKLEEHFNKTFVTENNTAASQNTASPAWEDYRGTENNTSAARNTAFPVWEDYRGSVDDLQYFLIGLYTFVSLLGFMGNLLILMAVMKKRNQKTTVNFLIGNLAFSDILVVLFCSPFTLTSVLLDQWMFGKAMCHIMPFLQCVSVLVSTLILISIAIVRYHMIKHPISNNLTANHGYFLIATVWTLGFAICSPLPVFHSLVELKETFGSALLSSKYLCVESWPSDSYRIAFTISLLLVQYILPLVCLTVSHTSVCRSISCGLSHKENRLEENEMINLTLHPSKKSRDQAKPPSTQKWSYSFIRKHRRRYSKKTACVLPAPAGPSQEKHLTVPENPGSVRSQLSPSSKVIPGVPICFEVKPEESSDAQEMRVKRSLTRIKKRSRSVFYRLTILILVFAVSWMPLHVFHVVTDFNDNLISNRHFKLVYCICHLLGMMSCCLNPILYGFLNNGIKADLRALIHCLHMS
Method in brief: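 Mouse descending colon mucosae (0.14 cm² exposed) in Ussing chambers, Krebs−Henseleit both sides, oxygenated, 37 °C, voltage-clamped at 0 mV. After stable basal Isc (20 min), DMSO (0.3%) or antagonist 300 nM–30 μM added basolaterally, then VIP 10 nM (10−15 min), then rPP 30 nM to lower Isc, then PYY 10 nM 15 min later. Isc changes pooled, mean ± SEM, N = 5.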

COS7 [5] = test: Allosteric antagonist activity at human NPY4R Y1.39 position mutant expressed in COS7 cells co-expressing Gqi5-alpha assessed as inhibition of PP-induced Ca2+ flux by Fluo-2 AM dye based fluorescent assay; type: cell-based; details: dose 15.0 µM
Method in brief: (§1)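 COS7 cells transiently cotransfected overnight with 3 μg receptor-eYFP variant plasmid and 1 μg Δ6Gαqi4myr, reseeded next day. Fluo2-AM (2.4 μM) Ca²⁺ assay in HBSS/HEPES/probenecid pH 7.4. Compound concentration series added after 20 s baseline, PP at EC80 added 110 s later. Responses as x-fold over basal, normalized to 1 μM PP. N ≥ 3.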

COS7 [6] = test: Allosteric antagonist activity at human NPY4R Q2.58 position mutant expressed in COS7 cells co-expressing Gqi5-alpha assessed as inhibition of PP-induced Ca2+ flux by Fluo-2 AM dye based fluorescent assay; type: cell-based; method in brief: as §1
COS7 [7] = test: Allosteric antagonist activity at human NPY4R T2.61 position mutant expressed in COS7 cells co-expressing Gqi5-alpha assessed as inhibition of PP-induced Ca2+ flux by Fluo-2 AM dye based fluorescent assay; type: cell-based; method in brief: as §1
COS7 [8] = test: Allosteric antagonist activity at human NPY4R Y2.64 position mutant expressed in COS7 cells co-expressing Gqi5-alpha assessed as inhibition of PP-induced Ca2+ flux by Fluo-2 AM dye based fluorescent assay; type: cell-based; method in brief: as §1
COS7 [9] = test: Allosteric antagonist activity at human NPY4R W2.70 position mutant expressed in COS7 cells co-expressing Gqi5-alpha assessed as inhibition of PP-induced Ca2+ flux by Fluo-2 AM dye based fluorescent assay; type: cell-based; method in brief: as §1
COS7 [10] = test: Allosteric antagonist activity at human NPY4R S3.28 position mutant expressed in COS7 cells co-expressing Gqi5-alpha assessed as inhibition of PP-induced Ca2+ flux by Fluo-2 AM dye based fluorescent assay; type: cell-based; method in brief: as §1
COS7 [11] = test: Allosteric antagonist activity at human NPY4R A3.29 position mutant expressed in COS7 cells co-expressing Gqi5-alpha assessed as inhibition of PP-induced Ca2+ flux by Fluo-2 AM dye based fluorescent assay; type: cell-based; method in brief: as §1
COS7 [12] = test: Allosteric antagonist activity at human NPY4R Q3.32 position mutant expressed in COS7 cells co-expressing Gqi5-alpha assessed as inhibition of PP-induced Ca2+ flux by Fluo-2 AM dye based fluorescent assay; type: cell-based; method in brief: as §1
COS7 [13] = test: Allosteric antagonist activity at human NPY4R F4.60 position mutant expressed in COS7 cells co-expressing Gqi5-alpha assessed as inhibition of PP-induced Ca2+ flux by Fluo-2 AM dye based fluorescent assay; type: cell-based; method in brief: as §1
COS7 [14] = test: Allosteric antagonist activity at human NPY4R F7.35 position mutant expressed in COS7 cells co-expressing Gqi5-alpha assessed as inhibition of PP-induced Ca2+ flux by Fluo-2 AM dye based fluorescent assay; type: cell-based; method in brief: as §1
COS7 [15] = test: Allosteric antagonist activity at human NPY4R L7.36 position mutant expressed in COS7 cells co-expressing Gqi5-alpha assessed as inhibition of PP-induced Ca2+ flux by Fluo-2 AM dye based fluorescent assay; type: cell-based; method in brief: as §1
[16] = target: Neuropeptide Y receptor type 4 (Mus musculus); test: Allosteric antagonist activity at NPY4R in mouse descending colon mucosa assessed as reduction in rPP-induced ion transport by electrophysiology
[17] = target: T3, Neuropeptide Y receptor type 1 (Mus musculus) (UniProt Q04573); test: Allosteric antagonist activity at NPY1R in mouse descending colon mucosa assessed as reduction in PYY-induced ion transport at 30 uM by electrophysiology
T3 sequence (whole entry): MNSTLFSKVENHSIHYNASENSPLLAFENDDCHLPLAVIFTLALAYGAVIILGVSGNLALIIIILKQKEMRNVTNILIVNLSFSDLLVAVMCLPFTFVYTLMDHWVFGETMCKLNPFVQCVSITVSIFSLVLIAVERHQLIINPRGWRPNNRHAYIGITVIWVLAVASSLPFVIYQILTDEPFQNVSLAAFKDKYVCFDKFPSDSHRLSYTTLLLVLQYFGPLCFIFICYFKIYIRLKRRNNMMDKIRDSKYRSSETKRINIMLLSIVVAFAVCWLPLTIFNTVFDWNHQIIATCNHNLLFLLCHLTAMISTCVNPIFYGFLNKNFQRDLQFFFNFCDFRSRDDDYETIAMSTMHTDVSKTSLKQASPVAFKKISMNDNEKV

[18] = target: T4, Neuropeptide Y receptor type 2 (Mus musculus) (UniProt P97295); test: Allosteric antagonist activity at NPY2R in mouse descending colon mucosa assessed as reduction in PYY-induced ion transport at 30 uM by electrophysiology
T4 sequence (whole entry): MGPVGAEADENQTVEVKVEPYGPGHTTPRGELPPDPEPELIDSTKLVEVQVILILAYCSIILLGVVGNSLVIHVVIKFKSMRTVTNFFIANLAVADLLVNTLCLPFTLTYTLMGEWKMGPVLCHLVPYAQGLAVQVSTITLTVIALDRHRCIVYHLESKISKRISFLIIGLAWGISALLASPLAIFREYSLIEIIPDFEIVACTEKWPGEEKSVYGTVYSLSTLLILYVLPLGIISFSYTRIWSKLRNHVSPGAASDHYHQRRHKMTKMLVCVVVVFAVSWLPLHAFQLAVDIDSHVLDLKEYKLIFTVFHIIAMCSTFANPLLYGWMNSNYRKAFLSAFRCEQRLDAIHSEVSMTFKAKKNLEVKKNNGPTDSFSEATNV

[19] = target: T3, Neuropeptide Y receptor type 1 (Mus musculus); test: Allosteric antagonist activity at NPY1R in mouse descending colon mucosa assessed as reduction in PYY-induced ion transport at 0.3 to 30 uM by electrophysiology; details: dose 0.3-30 µM
[20] = target: T4, Neuropeptide Y receptor type 2 (Mus musculus); test: Allosteric antagonist activity at NPY2R in mouse descending colon mucosa assessed as reduction in PYY-induced ion transport at 0.3 to 30 uM by electrophysiology; details: dose 0.3-30 µM

T1 sequence (P50391 whole entry): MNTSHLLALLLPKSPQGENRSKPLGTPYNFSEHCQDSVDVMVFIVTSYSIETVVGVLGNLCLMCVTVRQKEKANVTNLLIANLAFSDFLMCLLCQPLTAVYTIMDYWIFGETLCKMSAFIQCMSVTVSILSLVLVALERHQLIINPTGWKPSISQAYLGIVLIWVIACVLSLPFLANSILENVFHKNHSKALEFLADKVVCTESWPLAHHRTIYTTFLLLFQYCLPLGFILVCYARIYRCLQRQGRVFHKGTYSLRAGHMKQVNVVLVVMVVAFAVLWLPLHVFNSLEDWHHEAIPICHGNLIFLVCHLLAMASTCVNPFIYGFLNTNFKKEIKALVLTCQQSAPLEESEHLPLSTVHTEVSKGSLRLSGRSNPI

CS(=O)(=O)N1CCCC[C@H]1C(=O)Nc1nc2cc3c(cc2s1)OCCO3
Kb [1]: 0.38 µM
inhibition [1]: Dose-dependent effect
pKb [1]: 6.4
IC50 [2]: 2.7 µM
inhibition [3]: Active
inhibition [4]: inactive
inhibition (COS7 [5]): inactive
inhibition (COS7 [6]): inactive
inhibition (COS7 [7]): inactive
inhibition (COS7 [8]): inactive
inhibition (COS7 [9]): inactive
inhibition (COS7 [10]): inactive
inhibition (COS7 [11]): inactive
inhibition (COS7 [12]): inactive
inhibition (COS7 [13]): inactive
inhibition (COS7 [14]): inactive
inhibition (COS7 [15]): inactive
IC50 [16]: 3.8 µM
inhibition ([16]; filed as allosteric antagonist): Dose-dependent effect
inhibition [17]: inactive
inhibition [18]: inactive
inhibition [19]: inactive
inhibition [20]: inactive
